The values below come from ChEMBL document CHEMBL1129452, “Phenethylthiazolylthiourea (PETT) compounds as a new class of HIV-1 reverse transcriptase inhibitors. 2. Synthesis and further structure-activity relationship studies of PETT analogs” (J Med Chem, 1996).

The structures appear in SMILES notation.

Assay [1] relates to MT4. Kind of assay: Inhibition of mutant type (Ile100) HIV-1 (IIIB) replication in MT-4 cells. The format is functional. The note with it: Homo sapiens, read-out: ED50 (the source's name). In a few lines:
(§1)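 MT-4 cells (human T cell line) in RPMI 1640 with 10% fetal calf serum, penicillin and streptomycin, seeded at 2 × 10⁴ cells/well. Infected with 10-20 TCID₅₀ of mutant HIV-1 IIIB per well, with the compound added at different concentrations. Incubated at 37 °C in CO₂. Cell viability read by XTT dye at day 5 or 6. Activity taken as the reduction in viral cytopathic effect, given as ED₅₀. Mutants were raised by passage in stepwise increasing concentrations of non-nucleoside RT inhibitors.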

The subject of assay [2] is MT4. Description: Tested for the inhibition of wild type HIV-1 (IIIB) replication in MT-4 cells. It counts as functional. The note with it: Homo sapiens, read-out: ED50 (the source's name). The procedure, abridged:
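MT-4 human T cells in RPMI 1640 with 10% fetal calf serum, penicillin and streptomycin, seeded at 2 × 10⁴ cells/well and infected with 10-20 TCID₅₀ HIV-1 IIIB per well. Compounds were added over a concentration range and cultures kept at 37 °C in CO₂. Viability was read by XTT at day 5 or 6, and activity was taken as reduction of viral cytopathic effect.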

For assay [3], the system named is MT4. Kind of assay: Inhibition of mutant type (Cys181) HIV-1 (IIIB) replication in MT-4 cells. The note with it: Homo sapiens, read-out: ED50 (the source's name). It counts as functional. The procedure, abridged: as §1
The target in assay [4] is T1, Human immunodeficiency virus type 1 reverse transcriptase (Human immunodeficiency virus 1, UniProt Q72547). Kind of assay: Tested for the inhibition of mutant type (Ile100) HIV-1 (IIIB) RT.
The target of assay [5] is T1, Human immunodeficiency virus type 1 reverse transcriptase. Kind of assay: Tested for the inhibition of mutant type (Cys181) HIV-1 (IIIB) RT.
Assay [6] shares this target. Kind of assay: Tested for the inhibition of wild type HIV-1 (IIIB) RT.

A word on the IC50: it is the point on the concentration scale where inhibition reaches its midpoint. As for `S=C(NCCc1c[nH]c2ccccc12)Nc1ccc(Br)cn1`, the EC50 was 3 µM in assay [1], 0.11 µM in assay [2] and 0.3 µM in assay [3]. Also, the results for the concentration for half-maximal inhibition (IC50) in assay [4], in assay [5] and in assay [6] were above 2.5 µM, 0.32 µM and 0.03 µM, respectively.
For `S=C(NCCn1nc2ccccc2n1)Nc1ccc(Br)cn1`, the EC50 was found to be 2 µM in assay [1], 0.014 µM in assay [2] and 1 µM in assay [3]. For the same compound, the IC50 in assay [4] was 2 µM; in assay [5], 0.1 µM; in assay [6] it was 0.003 µM.
As to `COc1ccc2[nH]cc(CC/N=C(\S)Nc3ccc(Br)cn3)c2c1`, the EC50 in assay [1] is above 2 µM; in assay [2], 0.5 µM; in assay [3], 0.9 µM. Further, the IC50 in assay [4] is above 2.5 µM; in assay [5] it was 2.5 µM; in assay [6], 0.32 µM.
As for `Cn1cccc1CCNC(=S)Nc1ccc(Cl)cn1`, the EC50 in assay [1] was above 2 µM; in assay [2], 0.25 µM; in assay [3], above 2 µM. Moreover, the results for the half-maximal inhibitory concentration (IC50) in assay [4], in assay [5] and in assay [6] were 2.7 µM, 1.4 µM and 0.09 µM, respectively.
As to `COc1ccc(F)c(CC/N=C(\S)Nc2ccc(Cl)cn2)c1C#N`, the EC50 in assay [1] is 0.4 µM; in assay [2], 0.011 µM; in assay [3], 0.1 µM. Besides, the concentration for half-maximal inhibition (IC50) in assay [4] turned out to be 1.1 µM; in assay [5], 1.1 µM; in assay [6] it was 0.005 µM.
Take `Cc1cc2nn(CCNC(=S)Nc3ccc(Br)cn3)nc2cc1C`: the EC50 is above 2 µM in assay [1], 0.22 µM in assay [2] and above 2 µM in assay [3]. Further, the IC50 was above 2.5 µM in assay [4], 0.1 µM in assay [5] and 0.15 µM in assay [6].
As to `CCOc1ccc(F)c(CC/N=C(\S)Nc2nc(C(F)(F)F)cs2)c1Cl`, the EC50 is above 2 µM in assay [1], 0.07 µM in assay [2] and above 2 µM in assay [3]. In addition, the results for the half-maximal inhibitory concentration (IC50) in assay [4], in assay [5] and in assay [6] were 7 µM, 7 µM and 0.047 µM, respectively.
Take `Cn1cccc1CC/N=C(\S)Nc1ccc(C#N)cn1`: the EC50 in assay [1] is above 2 µM; in assay [2] it was 0.11 µM; in assay [3] it was above 2 µM. The half-maximal inhibitory concentration (IC50) in assay [4] worked out at 3.5 µM; in assay [5] it was 1.1 µM; in assay [6], 0.07 µM.
As to `COc1ccc(F)c(CCNC(=S)Nc2ccc(Br)cn2)c1OC`, the figures for the EC50 in assay [1], in assay [2] and in assay [3] were 3 µM, 0.012 µM and 0.2 µM, respectively. Further, the values for the IC50 in assay [4], in assay [5] and in assay [6] were 0.43 µM, 0.085 µM and 0.007 µM, respectively.
Regarding `CN(C)c1ccc(F)c(CCNC(=S)Nc2ccc(Cl)cn2)c1F`, the EC50 was above 2 µM in assay [1], 0.04 µM in assay [2] and 0.7 µM in assay [3]. Moreover, the concentration for half-maximal inhibition (IC50) in assay [4] came out at 1.9 µM; in assay [5], 0.19 µM; in assay [6] it was 0.008 µM.
For `COCc1ccc(F)c(CCNC(=S)Nc2ccc(Br)cn2)c1F`, the EC50 in assay [1] turned out to be 2.5 µM; in assay [2], 0.006 µM; in assay [3] it was 0.3 µM. Also, the IC50 stood at 0.72 µM in assay [4], 0.1 µM in assay [5] and 0.004 µM in assay [6].
`CCOc1ccc(F)c(CCNC(=S)Nc2ccc(Cl)cn2)c1Cl`: the EC50 in assay [1] amounted to 0.6 µM; in assay [2], 0.008 µM; in assay [3] it was 0.007 µM. Also, the values for the half-maximal inhibitory concentration (IC50) in assay [4], in assay [5] and in assay [6] were 0.13 µM, 0.03 µM and 0.006 µM, respectively.
Take `CCOc1ccc(OCC)c(CCNC(=S)Nc2ccc(Br)cn2)c1`: the values for the EC50 in assay [1], in assay [2] and in assay [3] were above 2 µM, 0.018 µM and 0.8 µM, respectively. Besides, the figures for the IC50 in assay [4], in assay [5] and in assay [6] were 1.65 µM, 0.707 µM and 0.018 µM, respectively.
Take `CNC(=O)c1ccc(F)c(CC/N=C(\S)Nc2ccc(Br)cn2)c1F`: the EC50 is above 2 µM in assay [1], 0.08 µM in assay [2] and 0.3 µM in assay [3]. In addition, the results for the IC50 in assay [4], in assay [5] and in assay [6] were above 2 µM, above 2 µM and 0.023 µM, respectively.
In the case of `N#Cc1ccoc1CCNC(=S)Nc1ccc(Cl)cn1`, the EC50 in assay [1] came out at 0.7 µM; in assay [2], 0.02 µM; in assay [3], 0.2 µM. Further, the concentration for half-maximal inhibition (IC50) in assay [4] is 2.6 µM; in assay [5] it was 2.6 µM; in assay [6], 0.06 µM.
On to `O=C1c2c(Cl)ccc(Cl)c2C(=O)N1CCNC(=S)Nc1ccc(Cl)cn1`, for which the EC50 in assay [1] was above 2 µM; in assay [2] it was 0.019 µM; in assay [3], above 2 µM. Also, the IC50 in assay [4] stood at 0.23 µM; in assay [5], 0.01 µM; in assay [6], 0.002 µM.
On to `CCOc1c(Cl)cc(F)c(CCNC(=S)Nc2ccc(Br)cn2)c1Cl`, for which the EC50 in assay [1] stood at 1 µM; in assay [2], 0.013 µM; in assay [3] it was 0.02 µM. Further, the IC50 in assay [4] turned out to be 0.24 µM; in assay [5] it was 0.66 µM; in assay [6] it was 0.021 µM.
Turning to `COc1ccc(F)c(CCNC(=S)Nc2ccc(Br)cn2)c1F`, the EC50 in assay [1] stood at 0.6 µM; in assay [2], 0.015 µM; in assay [3], 0.05 µM. Moreover, the 50% inhibitory concentration (IC50) is 0.87 µM in assay [4], 0.06 µM in assay [5] and 0.006 µM in assay [6].
`CC(=O)NCc1ccc(F)c(CCNC(=S)Nc2ccc(Br)cn2)c1F`: the values for the EC50 in assay [1], in assay [2] and in assay [3] were above 2 µM, 0.9 µM and above 2 µM, respectively. Further, the IC50 is above 2 µM in assay [4], above 2 µM in assay [5] and 0.045 µM in assay [6].
As to `CCOc1ccc(F)c(CCNC(=S)Nc2ccc(C#N)cn2)c1Cl`, the EC50 in assay [1] is 0.5 µM; in assay [2], 0.003 µM; in assay [3] it was 0.03 µM. The half-inhibitory concentration (IC50) in assay [4] was 0.11 µM; in assay [5] it was 0.03 µM; in assay [6], 0.005 µM.
With `COc1ccc(F)c(CCNC(=S)Nc2ccc(C#N)cn2)c1C#N`, the EC50 in assay [1] turned out to be 0.2 µM; in assay [2], 0.001 µM; in assay [3], 0.03 µM. In addition, the IC50 in assay [4] is 0.06 µM; in assay [5], 0.05 µM; in assay [6], 0.003 µM.
Consider `CN(C)c1ccc(F)c(CCNC(=S)Nc2ccc(Br)cn2)c1F`, for which the EC50 in assay [1] is above 2 µM; in assay [2], 0.04 µM; in assay [3] it was 1 µM. The IC50 in assay [4] was 1.9 µM; in assay [5], 0.17 µM; in assay [6], 0.007 µM.
As to `Fc1cccc(F)c1CCNC(=S)Nc1ccc(Br)cn1`, the values for the EC50 in assay [1], in assay [2] and in assay [3] were 0.6 µM, 0.013 µM and 0.15 µM, respectively. Also, the IC50 in assay [4] was 0.05 µM; in assay [5] it was 0.03 µM.
Consider `CN(C)c1cc(F)c(CCNC(=S)Nc2ccc(Cl)cn2)c(F)c1`, for which the EC50 turned out to be 1.5 µM in assay [1], 0.018 µM in assay [2] and 0.9 µM in assay [3]. In addition, the IC50 in assay [4] was 0.27 µM; in assay [5], 0.13 µM; in assay [6], 0.02 µM.
As for `CCc1cc(NCc2nc3c(Cl)ccc(Cl)c3o2)c(O)nc1C` [L-697661], the EC50 was 0.85 µM in assay [1], 0.065 µM in assay [2] and above 11 µM in assay [3]. The values for the IC50 in assay [4] and in assay [5] were 0.85 µM and 7.7 µM, respectively.
As to `S=C(NCCc1ccccn1)Nc1ccc(Br)cn1` [TROVIRDINE], the EC50 in assay [2] turned out to be 0.02 µM.
